Source: ChEMBL document CHEMBL3576758, “Creation of Customized Bioactivity within a 14-Membered Macrolide Scaffold: Design, Synthesis, and Biological Evaluation Using a Family-18 Chitinase” (J Med Chem, 2015)

Columns and labels:
Chitinase B [1] = target: T1, Chitinase B (Serratia marcescens, UniProt P11797); assay: Inhibition of Serratia marcescens chitinase ChiB assessed as reduction in chitinolytic activity using 4MU-(GlcNAc)2 substrate by fluorescence based assay
T1 sequence (P11797 whole entry): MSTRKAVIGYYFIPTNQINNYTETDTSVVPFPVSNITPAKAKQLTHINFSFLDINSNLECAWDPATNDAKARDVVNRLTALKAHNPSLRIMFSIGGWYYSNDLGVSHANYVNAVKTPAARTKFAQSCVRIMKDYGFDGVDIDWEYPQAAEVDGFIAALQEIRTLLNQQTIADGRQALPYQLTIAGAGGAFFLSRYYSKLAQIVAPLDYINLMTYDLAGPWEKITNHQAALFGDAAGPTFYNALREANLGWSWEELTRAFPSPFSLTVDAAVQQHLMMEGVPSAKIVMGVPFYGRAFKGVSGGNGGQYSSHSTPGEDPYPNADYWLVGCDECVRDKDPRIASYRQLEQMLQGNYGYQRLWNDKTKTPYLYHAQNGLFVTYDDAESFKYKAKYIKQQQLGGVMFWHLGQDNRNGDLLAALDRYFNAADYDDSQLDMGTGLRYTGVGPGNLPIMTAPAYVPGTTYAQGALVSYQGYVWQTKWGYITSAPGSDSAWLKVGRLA
How it was run: (§1)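 Crude SmChiB: supernatant of sonicated E. coli DH5α carrying pMCB7, grown 24 h at 37 °C in LB with ampicillin and 0.5 mM IPTG, then diluted ×40. Enzyme and inhibitors (in MeOH) were mixed in 0.1 M phosphate, pH 7.0, at 37 °C, and 80 μM 4MU(GlcNAc)2 solution was added. Fluorescence (ex 355/em 460 nm) was read every 60 s, with rates corrected for inhibitor quenching. IC50 was taken from sigmoidal dose–response fits.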

Chitinase B [2] = target: T1, Chitinase B; assay: Inhibition of Serratia marcescens chitinase ChiB; how it was run: as §1
Klebsiella aerogenes = assay: Antibacterial activity against Enterobacter aerogenes NCTC 10006 by antimicrobial disk and dilution susceptibility test; type: functional
Micrococcus luteus = assay: Antibacterial activity against Micrococcus luteus ATCC 9341 by antimicrobial disk and dilution susceptibility test; type: functional
Staphylococcus aureus [3] = assay: Antibacterial activity against methicillin-sensitive Staphylococcus aureus Smith by antimicrobial disk and dilution susceptibility test; type: functional
Enterococcus faecalis = assay: Antibacterial activity against Enterococcus faecalis ATCC 29212 by antimicrobial disk and dilution susceptibility test; type: functional
Pseudomonas aeruginosa [4] = assay: Antibacterial activity against Pseudomonas aeruginosa 46001 by antimicrobial disk and dilution susceptibility test; type: functional
Serratia marcescens = assay: Antibacterial activity against Serratia marcescens IFO12648 by antimicrobial disk and dilution susceptibility test; type: functional
Pseudomonas aeruginosa [5] = assay: Antibacterial activity against Pseudomonas aeruginosa E-2 by antimicrobial disk and dilution susceptibility test; type: functional
[6] = tested on: Staphylococcus epidermidis; assay: Antibacterial activity against Staphylococcus epidermidis KUB795 by antimicrobial disk and dilution susceptibility test; type: functional
Klebsiella pneumoniae = assay: Antibacterial activity against Klebsiella pneumoniae NCTC 9632 by antimicrobial disk and dilution susceptibility test; type: functional
Staphylococcus aureus [7] = assay: Antibacterial activity against methicillin-sensitive Staphylococcus aureus FDA209P by antimicrobial disk and dilution susceptibility test; type: functional
Morganella morganii = assay: Antibacterial activity against Morganella morganii IID Kono by antimicrobial disk and dilution susceptibility test; type: functional
Enterobacter cloacae = assay: Antibacterial activity against Enterobacter cloacae IFO13535 by antimicrobial disk and dilution susceptibility test; type: functional
[8] = tested on: Acinetobacter calcoaceticus; assay: Antibacterial activity against Acinetobacter calcoaceticus IFO12552 by antimicrobial disk and dilution susceptibility test; type: functional
Proteus vulgaris = assay: Antibacterial activity against Proteus vulgaris OX-19 by antimicrobial disk and dilution susceptibility test; type: functional
Proteus mirabilis = assay: Antibacterial activity against Proteus mirabilis IFO3849 by antimicrobial disk and dilution susceptibility test; type: functional
Escherichia coli = assay: Antibacterial activity against Escherichia coli NIHJ JC-2 by antimicrobial disk and dilution susceptibility test; type: functional
Citrobacter freundii = assay: Antibacterial activity against Citrobacter freundii ATCC 8090 by antimicrobial disk and dilution susceptibility test; type: functional

Structure (SMILES): CC[C@H]1OC(=O)[C@H](C)[C@@H](O[C@H]2C[C@@](C)(OC)[C@@H](O)[C@H](C)O2)[C@H](C)[C@@H](O[C@@H]2O[C@H](C)C[C@H](N(C)C)[C@H]2O)[C@](C)(O)C[C@@H](C)C(=O)[C@H](C)[C@@H](O)[C@]1(C)O [ERYTHROMYCIN]
- IC50 (Chitinase B [1]): > 300 µM

Structure (SMILES): CC(=O)NC(=N)NCCC[C@@H]1NC(=O)[C@H](CCCC(=O)O)NC(=O)[C@H](Cc2c[nH]cn2)N2C(=O)[C@H](C[C@H]2O)NC(=O)[C@H]2CCCN2C1=O [ARGADIN]
- IC50 (Chitinase B [2]): 0.033 µM

Structure (SMILES): CC[C@H]1OC(=O)[C@H](C)[C@@H](O)[C@H](C)[C@@H](O)[C@](C)(O)C[C@@H](C)/C(=N\OCc2cn(CCNC(=N)NC(=O)NC)nn2)[C@H](C)[C@@H](O)[C@]1(C)O
- IC50 (Chitinase B [1]): 24.1 µM

Structure (SMILES): C#CCO[C@@H]1[C@@H](C)[C@H](O)[C@@H](C)C(=O)O[C@H](CC)[C@@](C)(O)[C@@H]2OC(C)(C)O[C@H]([C@@H]2C)[C@H](C)C[C@@]1(C)O
- IC50 (Chitinase B [1]): > 300 µM

Structure (SMILES): CC[C@H]1OC(=O)[C@H](C)[C@@H](O)[C@H](C)[C@@H](O)[C@](C)(O)C[C@@H](C)[C@@H]2OC(C)(C)O[C@H]([C@H]2C)[C@]1(C)O
- IC50 (Chitinase B [1]): > 300 µM

Structure (SMILES): CC(=O)N[C@H]1[C@H](O[C@H]2[C@@H](O)[C@@H](NC(C)=O)[C@H](O[C@H]3[C@H](O)[C@H]4N=C(N(C)C)O[C@H]4[C@@H]3CO)O[C@@H]2CO)O[C@H](CO)[C@@H](O)[C@H]1O [ALLOSAMIDIN]
- IC50 (Chitinase B [1]): 0.09 µM

Structure (SMILES): CC[C@H]1OC(=O)[C@H](C)[C@@H](O)[C@H](C)[C@@H](OCc2cn(CCNC(=N)NC(=O)NC)nn2)[C@](C)(O)C[C@@H](C)[C@@H]2OC(C)(C)O[C@H]([C@H]2C)[C@]1(C)O
- IC50 (Chitinase B [1]): 11.9 µM

Structure (SMILES): CNC(=O)NC(=N)NCCN=[N+]=[N-]
- IC50 (Chitinase B [1]): 7 µM

Structure (SMILES): C#CCO[C@@H]1[C@@H](C)[C@H](OC(=O)NCCCNC(=N)NC(=O)NC)[C@@H](C)C(=O)O[C@H](CC)[C@@](C)(O)[C@@H]2OC(C)(C)O[C@H]([C@@H]2C)[C@H](C)C[C@@]1(C)O
- MIC (Klebsiella aerogenes): > 64 µg/mL
- MIC (Micrococcus luteus): > 64 µg/mL
- MIC (Staphylococcus aureus [3]): > 64 µg/mL
- IC50 (Chitinase B [1]): 0.036 µM
- MIC (Enterococcus faecalis): > 64 µg/mL
- MIC (Pseudomonas aeruginosa [4]): > 64 µg/mL
- MIC (Serratia marcescens): > 64 µg/mL
- MIC (Pseudomonas aeruginosa [5]): > 64 µg/mL
- MIC [6]: > 64 µg/mL
- MIC (Klebsiella pneumoniae): > 64 µg/mL
- MIC (Staphylococcus aureus [7]): > 64 µg/mL
- MIC (Morganella morganii): > 64 µg/mL
- MIC (Enterobacter cloacae): > 64 µg/mL
- MIC [8]: > 64 µg/mL
- MIC (Proteus vulgaris): > 64 µg/mL
- MIC (Proteus mirabilis): > 64 µg/mL
- MIC (Escherichia coli): > 64 µg/mL
- MIC (Citrobacter freundii): > 64 µg/mL

Structure (SMILES): C#CCO[C@@H]1[C@@H](C)[C@H](OC(=O)NCCCCNC(=N)NC(=O)NC)[C@@H](C)C(=O)O[C@H](CC)[C@@](C)(O)[C@@H]2OC(C)(C)O[C@H]([C@@H]2C)[C@H](C)C[C@@]1(C)O
- IC50 (Chitinase B [1]): 0.217 µM

Structure (SMILES): CC[C@H]1OC(=O)[C@H](C)[C@@H](OCc2cn(CCNC(=N)NC(=O)NC)nn2)[C@H](C)[C@@H](O)[C@](C)(O)C[C@@H](C)[C@@H]2OC(C)(C)O[C@H]([C@H]2C)[C@]1(C)O
- IC50 (Chitinase B [1]): 3.3 µM

Structure (SMILES): CNC(=O)NC(=N)n1cccn1
- IC50 (Chitinase B [1]): > 300 µM
